The results in this text go back to ChEMBL document CHEMBL2069233, “New hypotheses for the binding mode of 4- and 7-substituted indazoles in the active site of neuronal nitric oxide synthase” (Bioorg Med Chem, 2012).

Structures are written as SMILES.

Assay [1] concerns the target Nitric oxide synthase 1 (Rattus norvegicus) (UniProt P29476). Description: Inhibition of nNOS in rat cerebellum homogenates assessed as reduction in conversion of L-[3H]arginine to L-[3H]citrulline at 100 uM. It counts as tissue-based.
In the next assay the target is Nitric oxide synthase 1 (Rattus norvegicus, UniProt P29476). The assay is described as follows: Inhibition of nNOS in rat cerebellum homogenates assessed as reduction in conversion of L-[3H]arginine to L-[3H]citrulline. The assay is classed as tissue-based. Put shortly:
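Rat cerebellum homogenate as nNOS source; L-[3H]arginine to L-[3H]citrulline conversion with 1 mM CaCl2, 200 μM β-NADPH, 0.88 μM L-arginine plus 0.12 μM L-[3H]arginine, 15 min at 37 °C. Compounds in DMSO 0.4%, tested at 0.01, 0.1, 1, 10 and 100 μM. IC50 taken from inhibition curves, mean ± sem over 3–7 experiments.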

Sequence of Nitric oxide synthase 1 (P29476 whole entry): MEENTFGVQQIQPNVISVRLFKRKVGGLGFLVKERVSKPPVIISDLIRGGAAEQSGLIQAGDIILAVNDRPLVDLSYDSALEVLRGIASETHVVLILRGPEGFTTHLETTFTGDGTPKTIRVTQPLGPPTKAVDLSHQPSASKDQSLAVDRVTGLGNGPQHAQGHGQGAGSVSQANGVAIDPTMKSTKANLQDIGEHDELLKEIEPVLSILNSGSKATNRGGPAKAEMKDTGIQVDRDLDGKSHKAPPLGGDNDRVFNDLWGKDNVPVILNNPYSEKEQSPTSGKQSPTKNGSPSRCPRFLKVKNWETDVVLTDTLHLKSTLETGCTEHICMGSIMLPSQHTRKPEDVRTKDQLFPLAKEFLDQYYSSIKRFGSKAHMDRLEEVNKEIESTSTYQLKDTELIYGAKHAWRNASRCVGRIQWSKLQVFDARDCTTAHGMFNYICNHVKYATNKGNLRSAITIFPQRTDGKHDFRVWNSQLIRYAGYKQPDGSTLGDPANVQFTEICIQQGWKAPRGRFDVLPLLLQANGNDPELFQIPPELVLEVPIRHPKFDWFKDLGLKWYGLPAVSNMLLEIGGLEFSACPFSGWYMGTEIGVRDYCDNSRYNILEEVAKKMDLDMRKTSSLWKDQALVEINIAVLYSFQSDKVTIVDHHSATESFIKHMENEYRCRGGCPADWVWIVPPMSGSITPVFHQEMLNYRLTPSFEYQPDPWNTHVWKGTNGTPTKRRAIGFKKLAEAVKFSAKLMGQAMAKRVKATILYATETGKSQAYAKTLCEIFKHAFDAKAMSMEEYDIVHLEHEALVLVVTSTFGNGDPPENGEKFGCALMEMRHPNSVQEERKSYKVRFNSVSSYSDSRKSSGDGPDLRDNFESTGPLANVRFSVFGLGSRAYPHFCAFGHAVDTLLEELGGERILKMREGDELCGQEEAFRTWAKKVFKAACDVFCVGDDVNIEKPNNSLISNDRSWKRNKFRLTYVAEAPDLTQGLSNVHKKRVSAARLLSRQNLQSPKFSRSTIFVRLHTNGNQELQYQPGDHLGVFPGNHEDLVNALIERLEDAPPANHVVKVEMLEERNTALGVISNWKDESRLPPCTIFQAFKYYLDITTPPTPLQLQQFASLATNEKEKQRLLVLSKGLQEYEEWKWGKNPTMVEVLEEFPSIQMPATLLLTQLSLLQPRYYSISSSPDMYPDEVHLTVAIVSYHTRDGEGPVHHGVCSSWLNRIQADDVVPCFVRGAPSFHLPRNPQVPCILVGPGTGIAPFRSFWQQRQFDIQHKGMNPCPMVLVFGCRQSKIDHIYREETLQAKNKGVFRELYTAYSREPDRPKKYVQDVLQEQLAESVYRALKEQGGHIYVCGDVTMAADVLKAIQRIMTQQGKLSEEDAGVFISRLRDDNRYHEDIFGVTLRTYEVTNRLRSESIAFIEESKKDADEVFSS
Sequence of Nitric oxide synthase 1 (Rattus norvegicus) (P29476 whole entry): as above

Take `Cn1cc2c(Br)cccc2n1`: the inhibition in assay [1] stood at 19%. In addition, the IC50 on Nitric oxide synthase 1 was above 100 µM.

With `Cn1cc2c([N+](=O)[O-])cccc2n1`, in assay [1], the inhibition was found to be 34%. On Nitric oxide synthase 1, the IC50 is above 100 µM.

For the compound `Cn1ncc2c(Br)cccc21`, in assay [1], the inhibition was 75%. In addition, the IC50 on Nitric oxide synthase 1 worked out at 28.2 µM.

Regarding `Cn1ncc2c([N+](=O)[O-])cccc21`, the inhibition in assay [1] amounted to 86%. The IC50 on Nitric oxide synthase 1 was 10.6 µM.

With `N#Cc1cccc2[nH]ncc12`, the inhibition in assay [1] was found to be 63%. Moreover, the 50% inhibitory concentration (IC50) on Nitric oxide synthase 1 worked out at 42.5 µM.

For `CCn1ncc2c([N+](=O)[O-])cccc21`, the inhibition in assay [1] was found to be 67%. For the same compound, the IC50 on Nitric oxide synthase 1 turned out to be 51.7 µM.

Regarding `CCn1ncc2c(Br)cccc21`, the inhibition in assay [1] is 61%. Further, the IC50 at Nitric oxide synthase 1 came out at 72.5 µM.

As to `CCn1cc2c([N+](=O)[O-])cccc2n1`, the inhibition in assay [1] came to 34%. The IC50 on Nitric oxide synthase 1 was above 100 µM.

For the compound `CCn1cc2c(Br)cccc2n1`, the inhibition in assay [1] stood at 0%. Besides, the IC50 on Nitric oxide synthase 1 is above 100 µM.

In general, inhibition refers to the change of the read-out against control, counted positive when it falls. One may read the IC50 as the midpoint of a concentration-inhibition curve.
